M5 antag: antagonists of human muscarinic M5 receptor (CHRM5). CHO-hM5 cells, Fluo-8 calcium fluorescence, ACh EC80. inhibition, % at 3 µM. AID 624040. P08912. 0.59% of 360,000 active;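 active = inhibition above a per-plate cutoff, the mean of that plate's test compounds plus 3 SD, cut at about 27% in these data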
Target sequence (P08912 whole entry, looked up): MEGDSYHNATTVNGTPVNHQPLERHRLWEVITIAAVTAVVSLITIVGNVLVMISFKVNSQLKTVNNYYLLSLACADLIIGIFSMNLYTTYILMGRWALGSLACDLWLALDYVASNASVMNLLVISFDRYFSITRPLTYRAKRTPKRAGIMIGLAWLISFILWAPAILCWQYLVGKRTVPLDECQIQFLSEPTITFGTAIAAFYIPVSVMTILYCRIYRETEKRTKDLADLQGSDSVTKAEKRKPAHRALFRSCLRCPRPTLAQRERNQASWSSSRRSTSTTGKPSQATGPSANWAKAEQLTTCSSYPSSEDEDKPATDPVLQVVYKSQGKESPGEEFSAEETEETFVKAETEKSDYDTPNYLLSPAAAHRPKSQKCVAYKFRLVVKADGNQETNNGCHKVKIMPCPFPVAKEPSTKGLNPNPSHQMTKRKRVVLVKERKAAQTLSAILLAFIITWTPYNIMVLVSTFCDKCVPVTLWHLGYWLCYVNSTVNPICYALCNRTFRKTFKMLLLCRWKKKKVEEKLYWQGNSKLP
M5 ag: CHRM5 agonism in calcium assay | activation, % at 3 µM | AID 624037 | CHO-K1 hM5 cells, Fluo-8 calcium fluorescence; 0% DMSO wells, 100% maximal acetylcholine response | 0.19% of 360,000 active;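 active = activation above the run's mean over test compounds plus 3 SD, cut at about 23% in these data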;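 note: signal is peak over basal fluorescence ratio across the kinetic read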
CHRM4 agonist: CHRM4 agonism in calcium assay; P08173; AID 624127; CHO-K1 hM4/Gqi5, Fluo-8 calcium fluorescence; vehicle 0%, full acetylcholine response 100%; activation, % at 3 µM; 0.14% of 360,000 active;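 active = activation above the run mean over all test wells plus 3 SD, cut at about 32% in these data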;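 note: peak over basal fluorescence ratio per well then scaled between controls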
M4 antag: antagonists of human muscarinic M4 receptor (CHRM4); AID 624125; P08173; CHO-hM4 cells, ACh EC80, Fluo-8 calcium fluorescence; 0.73% of 360,000 active; inhibition, % at 3 µM;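 active = inhibition above its plate's cutoff, the mean inhibition of sample wells plus 3 SD, cut at about 27% in these data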
M5 PAM: positive allosteric modulators of human muscarinic M5 receptor | P08912 | CHO-K1 hM5, Fluo-8 calcium, ACh EC20 PAM; 0% = ACh EC20, 100% = ACh EC100 | activation, % at 3 µM | 0.3% of 360,000 active | AID 624038;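 active = activation above the run cutoff, the mean activation of all test compounds plus 3 SD, cut at about 18% in these data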
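Measured by: Fluo-8 calcium fluorescence; material: human M5 receptor in CHO-K1 cells; schedule: Post-acetylcholine fluorescence recording 140 s; benchmarks: low control EC20 acetylcholine (0%), high control EC100 acetylcholine (100%); read-out: Max/basal fluorescence ratio as % of EC20–EC100 ACh window; compound: single dose, 3 µM nominal final test concentration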
CHRM4 PAM: positive allosteric modulators of human muscarinic M4 receptor | P08173 | CHO-K1 hM4/Gqi5, Fluo-8 calcium fluorescence, ACh EC20; 0% = ACh EC20, 100% = maximal ACh | activation, % at 3 µM | 0.4% of 360,000 active | AID 624126;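 active = activation above its plate's cutoff, the mean activation of sample wells plus 3 SD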
Each line names hits and unclear results; the compound was inactive in the other large screens. Most compounds without a hit are left out; they make up all but 1.8% or so of the library.

O=C(Nc1ccnn1C1CCN(C(=O)c2ccc(C(F)(F)F)cc2)CC1)C1CC1	none
NC(=O)c1cccc(-c2ccnc3c2CC(C(=O)NCCc2ccccc2)O3)c1 (stereo not given)	none
CCC(C(=O)Nc1ccc(C)cc1)c1ccccc1 (stereo not given)	none
Cc1cccc(N2CCN(C(=O)Cn3nc(C)n4cccc4c3=O)CC2C)c1 (stereo not given)	none
Cn1c(SCc2ccc(Br)cc2)nc2ccccc2c1=O	none
Cc1sc2ncnc(SCC(=O)NCC3CCCO3)c2c1C (stereo not given)	none
O=C(Nc1cccc(S(=O)(=O)N2CCCCC2)c1)c1ccccc1NS(=O)(=O)c1ccc(F)cc1	M5 antag 41
CC(=O)Nc1ccc2ccccc2c1	none
Nc1c(Cl)c(Cl)nc(C(=O)OCC(=O)NC2CCCCC2)c1Cl	none
CC1=C(C(=O)OCC2CCCO2)C(c2ccc(C)cc2)C2=C(CCCC2=O)N1 (stereo not given)	M5 PAM 20
Cc1nccn1CCc1n[nH]c(=S)n1Cc1ccccc1	M5 antag 32.6
Cc1cc(=O)n2nc(N3CCCC(C(=O)NCCCN4CCc5ccccc5C4)C3)sc2n1 (stereo not given)	M4 antag 28
CC(C)C(=O)Nc1ccc2c(c1)nc(CCN1CCCCC1)n2C	none
O=C(CN1CCN(c2ccc([N+](=O)[O-])cc2)CC1)c1ccccc1	M4 antag 29.0
COCCNC(=O)CN(C(=O)c1ccc(N2CCCC2)nc1)c1ccccc1	none
O=C(Nc1nc(-c2ccccc2)cs1)c1ccco1	none
CC(=O)OCCCN(C)CC/C=C1/c2ccccc2CSc2ccccc21	M4 antag 36.1
Cc1cc(F)ccc1S(=O)(=O)N(CC(=O)N1CCOCC1)CC(=O)N1CCOCC1	CHRM4 PAM 25
Cc1ccc2nc3c(cc2c1)c(C)nn3-c1ccccc1	CHRM4 PAM 30.8
O=P(OC1CCCCC1)(OC1CCCCC1)C(Nc1ccccc1)c1cccnc1 (stereo not given)	M5 antag 31
Cc1sc(N)nc1-c1c(C)n(C)c2ccccc12	none
Cc1ccc(C)c(N2N=C(C(=O)Nc3cccc(S(=O)(=O)N4CCCCC4)c3)CCC2=O)c1	none
CCc1ccc(C(=O)NNC(=O)C2CC(=O)N(Cc3ccccc3)C2)cc1 (stereo not given)	none
CC(OC(=O)CCCN=C1NS(=O)(=O)c2ccccc21)C(=O)N(C)c1ccccc1 (stereo not given)	none
CCC(C)N(C(=O)COC(=O)CN=C1NS(=O)(=O)c2ccccc21)C1CCS(=O)(=O)C1 (stereo not given)	none
Cc1cc(C)n2nc(C(=O)N/N=C/c3cccc(Cl)c3)nc2n1	CHRM4 PAM 32.2
COc1ccc(N/C=C(\C#N)c2nc3ccccc3n2C)c(OC)c1	M4 antag 27.9
COc1cccc(C(=O)/C(C#N)=N/Nc2cccc(-c3ccnc(C)n3)c2)c1	none
c1ccc(Cn2nnnc2-c2ccco2)cc1	CHRM4 PAM 37
CCOP(=O)(OCC)C(Nc1ccccc1)c1cccnc1 (stereo not given)	none
Cc1c(C(=O)N2CCCC(C)(C(=O)NS(=O)(=O)C3CC3)C2)oc2ccccc12 (stereo not given)	none
C[C@@H]1CC[C@H](O)/C=C/C(=O)O[C@H](C)CC[C@H](O)/C=C/C(=O)O1	M5 ag 36.9
Cc1cc(NC(=O)COC(=O)C2CCCN2C(=O)c2cccs2)no1 (stereo not given)	M5 PAM 32
Cc1ccc(C(=O)N(Cc2ccccc2)C(C)(C)C)cc1C	M4 antag 37
C[C@H](CO)N1C[C@H](C)[C@@H](CN(C)Cc2ccc(O)cc2)OCc2cnnn2CCCC1=O	none
Cc1cc(Br)ccc1NC(=O)CNC(=O)CN1C(=O)NC2(CCCCCC2)C1=O	none
O=C(c1[nH]c(C(F)(F)F)nc1-c1ccccc1)N1CCN(c2c(Cl)cncc2Cl)CC1	M5 ag 35.8, CHRM4 agonist 45.6
CC(C)[N+](C)(C)CC(O)CN(c1ccccc1)c1ccccc1 (stereo not given)	M5 antag 27
Cc1ccc(S(=O)(=O)N2CCN(C(=O)COC(=O)COc3cccc4c3OC(C)(C)C4)CC2)cc1	none
CCOC(=O)C1=C[C@@H](CC)N(S(=O)(=O)c2ccc(C)cc2)[C@H]1c1ccccc1	none
Cc1ccc2sc(C)cc(=O)c2c1	none
COCCCNC(=O)N1c2ccccc2Sc2ccccc21	none
Cc1cc(C(=O)CCC(=O)Nc2ncccc2C)c(C)s1	none

Screening results (PubChem BioAssay)
